The target in test [1] is Cannabinoid receptor 2 (Homo sapiens) (UniProt P34972). Nature of the test: Intrinsic activity at CB2 receptor assessed as induction of ERK1/2 phosphorylation in HL60 cells at 10 nM after 10 mins relative to control. In kind it is functional, cell-based. A digest of the protocol: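 HL-60 cells in RPMI 1640 with 10% heat-inactivated FBS, 37 °C, 5% CO2, used at 80% confluency. Compounds in medium with 1% DMSO added to the cell suspension for 10 min. Lysates western blotted with anti-phospho-MAPK 1/2 and read by chemiluminescence. Phospho-ERK 1/2 given as mean percentage of vehicle from five separate experiments.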
Cannabinoid receptor 2 (Homo sapiens), sequence (P34972 whole entry): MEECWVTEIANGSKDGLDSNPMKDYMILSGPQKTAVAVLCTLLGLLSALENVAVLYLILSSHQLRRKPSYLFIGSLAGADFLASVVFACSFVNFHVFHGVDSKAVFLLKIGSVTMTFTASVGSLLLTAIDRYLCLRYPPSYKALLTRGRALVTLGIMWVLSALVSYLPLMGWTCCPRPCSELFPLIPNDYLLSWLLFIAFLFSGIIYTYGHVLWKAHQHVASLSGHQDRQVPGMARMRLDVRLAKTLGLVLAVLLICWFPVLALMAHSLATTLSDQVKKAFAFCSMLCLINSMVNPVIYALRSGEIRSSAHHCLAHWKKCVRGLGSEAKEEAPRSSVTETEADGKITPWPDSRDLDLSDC

In test [2] the target is Cannabinoid receptor (Mus musculus) (UniProt P47746+P47936). Nature of the test: Selectivity for CD1 mouse CB2 receptor over CB1 receptor. The format is protein assay.
Cannabinoid receptor (Mus musculus), sequence (P47746 whole entry, looked up): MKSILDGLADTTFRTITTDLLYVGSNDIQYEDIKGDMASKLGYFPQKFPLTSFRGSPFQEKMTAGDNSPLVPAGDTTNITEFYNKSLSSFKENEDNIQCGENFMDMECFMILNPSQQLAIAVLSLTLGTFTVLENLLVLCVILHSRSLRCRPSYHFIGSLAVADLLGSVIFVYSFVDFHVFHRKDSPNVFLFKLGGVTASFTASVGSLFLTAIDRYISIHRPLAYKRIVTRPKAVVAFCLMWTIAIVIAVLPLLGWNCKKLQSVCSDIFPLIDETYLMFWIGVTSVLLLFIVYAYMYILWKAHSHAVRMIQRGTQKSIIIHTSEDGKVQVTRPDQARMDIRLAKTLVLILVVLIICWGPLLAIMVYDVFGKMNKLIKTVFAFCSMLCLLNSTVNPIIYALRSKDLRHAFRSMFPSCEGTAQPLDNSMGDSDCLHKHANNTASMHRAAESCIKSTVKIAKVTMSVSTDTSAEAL
Cannabinoid receptor (Mus musculus), sequence (P47936 whole entry, looked up): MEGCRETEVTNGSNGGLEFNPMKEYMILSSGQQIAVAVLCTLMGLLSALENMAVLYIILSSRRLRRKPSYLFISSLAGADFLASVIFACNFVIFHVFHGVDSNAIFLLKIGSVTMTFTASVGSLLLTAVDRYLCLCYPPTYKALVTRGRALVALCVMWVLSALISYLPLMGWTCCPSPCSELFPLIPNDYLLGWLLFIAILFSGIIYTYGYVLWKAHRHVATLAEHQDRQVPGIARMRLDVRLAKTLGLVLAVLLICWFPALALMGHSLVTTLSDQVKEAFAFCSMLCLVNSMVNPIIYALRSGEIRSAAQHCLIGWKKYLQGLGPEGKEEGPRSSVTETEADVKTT
The target in a further test is Cannabinoid receptor 1 (Mus musculus, UniProt P47746). Kind of test: Displacement of [3H]CP-55940 from CD1 mouse brain CB1 receptor. The format is tissue-based. In outline:
(§1)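 Male CD-1 mouse brain (minus cerebellum) for CB1 or spleen for CB2, homogenised in ice-cold TME (50 mM Tris-HCl, 1 mM EDTA, 3.0 mM MgCl2, pH 7.4) and centrifuged to membranes. GF/C filtration, scintillation counting. Triplicate, five independent experiments; sigmoid fit IC50 converted to Ki.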

The next test addresses Cannabinoid receptor 2 (Mus musculus, UniProt P47936). Kind of test: Displacement of [3H]CP-55940 from CD1 mouse spleen CB2 receptor. In kind it is tissue-based. In outline:
as §1

Cannabinoid receptor 2, sequence (P47936 whole entry): as the sequence (P47936 whole entry, looked up) above
Cannabinoid receptor 1, sequence (P47746 whole entry): as the sequence (P47746 whole entry, looked up) above

The term Ki denotes a dissociation constant, usually derived from enzyme kinetics or from competition with a known ligand. With `Cc1ccc2c(c1)Cc1c(C(=O)Nc3ccccc3)nn(-c3ccc(Cl)cc3Cl)c1-2`, the Activity in test [1] (HL-60) was 125%; in test [1] (HL-60, filed as agonist) it was “Agonist”. In test [2], the Ratio Ki amounted to 73. Also, the Ki at Cannabinoid receptor 1 is 2410 nM; on Cannabinoid receptor 2 it was 32.8 nM.
For `O=C(NN1CCCCC1)c1nn(-c2ccc(Cl)cc2Cl)c2c1Cc1cc(Cl)ccc1-2`, the Activity in test [1] (HL-60) is 65%; in test [1] (HL-60, filed as agonist) it was “Agonist”. The Ratio Ki in test [2] turned out to be 6030.
Regarding `Cc1ccc2c(c1)Cc1c(C(=O)Nc3ccc(Cl)cc3Cl)nn(-c3ccc(Cl)cc3Cl)c1-2`, the Ki on Cannabinoid receptor 1 is 2630 nM; at Cannabinoid receptor 2, over 5000 nM.
The corresponding values for `COc1ccc(NC(=O)c2nn(-c3ccc(Cl)cc3Cl)c3c2Cc2cc(C)ccc2-3)cc1` are over 10000 nM and 114 nM.
`Cc1cc2c(cc1Cl)-c1c(c(C(=O)NC3CCCCC3)nn1-c1ccc(Cl)cc1Cl)C2`: the Ratio Ki in test [2] stood at 33.
Consider `Cc1ccc2c(c1)Cc1c(C(=O)NNc3ccc([N+](=O)[O-])cc3)nn(-c3ccc(Cl)cc3Cl)c1-2`, for which the Ratio Ki in test [2] came out at 2. Besides, the Ki on Cannabinoid receptor 1 was determined as 4500 nM; on Cannabinoid receptor 2 it was 2120 nM.
As to `Cc1ccc2c(c1)Cc1c(C(=O)Nc3ccc(F)cc3)nn(-c3ccc(Cl)cc3Cl)c1-2`, the figures for the Ki on Cannabinoid receptor 1 and on Cannabinoid receptor 2 were over 5000 nM and 61 nM, respectively.
Take `Cc1ccc2c(c1)Cc1c(C(=O)NNc3ccccc3)nn(-c3ccc(Cl)cc3Cl)c1-2`: in test [2], the Ratio Ki was determined as 36. In addition, the values for the Ki on Cannabinoid receptor 1 and at Cannabinoid receptor 2 were 2280 nM and 63 nM, respectively.
For the compound `Cc1ccc(NC(=O)c2nn(-c3ccc(Cl)cc3Cl)c3c2Cc2cc(C)ccc2-3)cc1`, the Ki is over 5000 nM on Cannabinoid receptor 1 and 74 nM at Cannabinoid receptor 2.
With `COc1ccc(NNC(=O)c2nn(-c3ccc(Cl)cc3Cl)c3c2Cc2cc(C)ccc2-3)cc1`, the Ki is over 5000 nM on Cannabinoid receptor 1 and 3000 nM at Cannabinoid receptor 2.
Consider `CCCCCCC(C)(C)c1ccc(C2CC(O)CC[C@H]2CCCO)c(O)c1` (single isomer, unassigned) [CP-55940], for which the inhibitory constant (Ki) at Cannabinoid receptor 1 was 1.5 nM; at Cannabinoid receptor 2 it was 1.11 nM.
On to `Cc1ccc2c(c1)Cc1c(C(=O)NC3CCCCC3)nn(-c3ccc(Cl)cc3Cl)c1-2`, for which the Activity in test [1] (HL-60) is 61.3%; in test [1] (HL-60, filed as agonist), “Agonist”. The Ratio Ki in test [2] amounted to 118. In addition, the values for the inhibition constant (Ki) at Cannabinoid receptor 1 and at Cannabinoid receptor 2 were 900 nM and 7.6 nM, respectively.
As for `Cc1ccc2c(c1)Cc1c(C(=O)Nc3ccc(C(F)(F)F)cc3)nn(-c3ccc(Cl)cc3Cl)c1-2`, the Ki at Cannabinoid receptor 1 is over 10000 nM; at Cannabinoid receptor 2, over 5000 nM.
As to `Cc1cc2c(cc1Cl)-c1c(c(C(=O)NN3CCCCC3)nn1-c1ccc(Cl)cc1Cl)C2`, the Ratio Ki in test [2] stood at 4.6. The same compound returned a Ki at Cannabinoid receptor 2 of 200 nM.
Consider `Cc1cc2c(cc1Cl)Cc1c(C(=O)NN3CCCCC3)nn(-c3ccc(Cl)cc3Cl)c1-2`, for which the Ratio Ki in test [2] stood at 14.
With `Cc1ccc2c(c1)Cc1c(C(=O)Nc3ccc(Cl)c(Cl)c3)nn(-c3ccc(Cl)cc3Cl)c1-2`, the Ki on Cannabinoid receptor 1 and on Cannabinoid receptor 2 was over 10000 nM in each case.
For the compound `Cc1ccc2c(c1)Cc1c(C(=O)NNc3ccc(Cl)cc3)nn(-c3ccc(Cl)cc3Cl)c1-2`, the figures for the Ki on Cannabinoid receptor 1 and on Cannabinoid receptor 2 were over 10000 nM and over 5000 nM, respectively.
Consider `Cc1ccc(Cn2nc(C(=O)N[C@@H]3C(C)(C)[C@@H]4CC[C@@]3(C)C4)cc2-c2ccc(Cl)c(C)c2)cc1`, for which the Ratio Ki in test [2] was found to be 250.
Consider `Cc1ccc2c(c1)Cc1c(C(=O)Nc3ccc(Cl)cc3)nn(-c3ccc(Cl)cc3Cl)c1-2`, for which the Ki on Cannabinoid receptor 1 is over 10000 nM; on Cannabinoid receptor 2 it was 177 nM.
As for `Cc1ccc2c(c1)Cc1c(C(=O)NN3CCCCC3)nn(-c3ccc(Cl)cc3Cl)c1-2`, the Activity in test [1] (HL-60) is 83%; in test [1] (HL-60, filed as agonist), “Agonist”. Moreover, the Ratio Ki in test [2] is 9810. For the same compound, the Ki was 363 nM on Cannabinoid receptor 1 and 0.037 nM on Cannabinoid receptor 2.
